Bioassay records from PubChem BioAssay.
An excerpt weighted towards active compounds, which were near 0.72% of everything screened.
hIAP act: increases human intestinal alkaline phosphatase activity. P09923. purified human IAP, CDP-Star luminescence, 30 min; hits give high values; 1 = vehicle-only enzyme, 0 = enzyme-free background. activation factor at 10 µM. 330,000 tested, 0.16% active;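 active = activation factor of the enzyme at least 2-fold when tested at 20 µM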
Target sequence (P09923 whole entry, looked up): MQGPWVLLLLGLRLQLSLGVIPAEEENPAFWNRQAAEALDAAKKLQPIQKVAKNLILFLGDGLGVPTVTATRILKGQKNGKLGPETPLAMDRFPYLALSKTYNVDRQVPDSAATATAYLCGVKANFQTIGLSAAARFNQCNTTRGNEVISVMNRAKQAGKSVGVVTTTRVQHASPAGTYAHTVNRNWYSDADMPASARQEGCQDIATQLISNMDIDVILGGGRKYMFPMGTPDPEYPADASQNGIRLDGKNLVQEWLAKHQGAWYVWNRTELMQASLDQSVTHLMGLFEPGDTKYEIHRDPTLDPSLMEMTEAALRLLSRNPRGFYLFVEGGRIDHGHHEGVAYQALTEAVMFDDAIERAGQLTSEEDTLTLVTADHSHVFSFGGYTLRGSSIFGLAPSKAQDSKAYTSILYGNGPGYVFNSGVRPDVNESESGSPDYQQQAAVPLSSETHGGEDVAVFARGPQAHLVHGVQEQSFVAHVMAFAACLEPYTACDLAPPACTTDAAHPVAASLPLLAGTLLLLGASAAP
mIAP activ: mouse IAP activation | muIAP, CDP-Star luminescence, 30 min; hits give high values; 1 = vehicle-only enzyme signal, 0 = enzyme-free wells | activation factor at 10 µM | 330,000 tested, 0.24% active | AID 2805;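 active = activation factor of at least 2 at 20 µM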
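System: mouse IAP enzyme. Reagent: CDP-Star chemiluminescent phosphatase substrate. Benchmarks: DMSO wells, no-enzyme wells. Times: 30 min enzyme-substrate-compound incubation at room temperature. Detection: luminescence from enzymatic CDP-Star hydrolysis. Doses: test compounds delivered from DMSO solution.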
mIAP block: mouse IAP inhibition; purified mouse IAP, CDP-Star luminescence, 30 min; inhibition, % at 10 µM; 330,000 tested, 0.2% active; AID 2806;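 active = inhibition of at least 40% at 10 µM in the primary screen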
bIAP activator: increases bovine intestinal alkaline phosphatase activity; AID 1016; purified bovine IAP, CDP-star luminescence, 30 min; hits give high values; fold of DMSO-control signal, blank-subtracted; activation factor at 20 µM; 200,000 tested, 0.17% active;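 active = activation factor of 2 or more at 20 µM, a signal rise over negative controls twice the positive control's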
bIAP inhibitor: intestinal alkaline phosphatase (bovine) inhibition | purified bovine IAP, CDP-star luminescence, 30 min | inhibition, % at 20 µM | 190,000 tested, under 10 active | AID 1019;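 active = over 50% inhibition of intestinal alkaline phosphatase at 20 µM in the single-dose screen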
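System: purified bovine intestinal alkaline phosphatase (IAP) enzyme; Input: IAP diluted 1/65,000,000 in the well; Measured by: CDP-star luminescence signal; Compound dosing: 20 µM single dose; Incubation: 30 min reaction at room temperature.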
hIAP block: blocks human intestinal alkaline phosphatase; 330,000 tested, 0.12% active; purified IAP, CDP-Star luminescence, 30 min; inhibition, % at 10 µM; AID 2544;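 active = inhibition reaching a set limit with compound at 10 µM in the primary screen, cut at about 35% in these data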
hIAP act conf: human IAP activation confirmation; activation (%Activity, negative = activation), % at 8.3 µM; shares compounds with hIAP act; 880 tested, 10% active; purified IAP, CDP-Star luminescence, 30 min; hits give low values;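 active = at least twofold enzyme activation in any of six single-dose repeats, which the averaged readout prints as negative percent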
mIAP inh conf: mouse IAP inhibition confirmation; shares compounds with mIAP block; AID 434971; inhibition, % at 10 µM; purified mouse IAP, CDP-Star luminescence, 30 min; 11,000 tested, 4.7% active;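 active = inhibition of at least 40% at 10 µM in either of the two replicates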
Each line names hits and unclear results; the compound was inactive in the other large screens (follow-up assays come after a bar, where shown).

N#CC1=C(N)N(c2ccc(Oc3ccccc3)cc2)C(=O)C1	none
Cc1ccc(NC(=O)c2[nH]cnc2C(=O)NN)cc1	hIAP act 2.1 | hIAP act conf inactive
CCN(CC)c1ccc(N=Nc2nn(C)c(C)c2[N+](=O)[O-])cc1	hIAP block 47 | hIAP act conf inactive
Cc1cccc(NC(=O)NCC2CCN(c3ccc(S(=O)(=O)N4CCOCC4)cc3)CC2)c1	hIAP act 2.08, mIAP activ 3.51 (no result: bIAP activator, bIAP inhibitor) | hIAP act conf inactive | mIAP inh conf inactive
O=C(CCNC(=O)c1ccc(Cl)cc1)Nc1ccccc1Cl	none (no result: bIAP activator, bIAP inhibitor)
Cc1ccc(C2(C)NC(=O)N(CC(=O)Nc3cc(S(=O)(=O)N4CCCCC4)ccc3OC(C)C)C2=O)cc1 (centres undefined)	none (no result: bIAP activator, bIAP inhibitor)
N/C(=N\OC(=O)c1cccc2ccccc12)c1cccc([N+](=O)[O-])c1	none
O=C(NCc1ccc(F)cc1)C1CCC(CNc2c(N3CCCCC3)c(=O)c2=O)CC1 (centres undefined)	none (no result: bIAP activator, bIAP inhibitor)
O=C(Cc1coc2ccc3ccccc3c12)NCc1ccccc1	hIAP act 2 | hIAP act conf inactive
O=C1/C(=C\c2cccc(O)c2O)SC(=S)N1Cc1ccccc1	mIAP block 41, hIAP block 45 (no result: bIAP activator, bIAP inhibitor) | hIAP act conf inactive | mIAP inh conf 63
COCC(=O)Oc1c(S(=O)(=O)c2ccc(C)cc2)c(C)nn1C(C)(C)C	none (no result: bIAP activator, bIAP inhibitor)
O=C(/C=C/c1ccc(O)cc1)c1ccc(NC2=C(N3CCCCC3)C(=O)c3ccccc3C2=O)cc1	hIAP block 35 | hIAP act conf inactive
Cn1c(CNC(=O)CCNC(=O)c2cccc(Br)c2)cc(=O)n(C)c1=O	hIAP block 37 (no result: bIAP activator, bIAP inhibitor) | hIAP act conf inactive
CC(C)n1cc(CN2CCC(C(=O)Nc3cccc(-c4cccc(Cl)c4)c3)CC2)cn1	hIAP act 8.78, mIAP activ 5.95 (no result: bIAP activator, bIAP inhibitor) | hIAP act conf -96.7 | mIAP inh conf inactive
Cc1ccc(O)c(NC(=O)CSc2n[nH]c(-c3ccccc3)n2)c1	none (no result: bIAP activator, bIAP inhibitor)
O=C(Nc1cccc(-c2nc3ccccc3o2)c1)c1ccc(N2C(=O)C3C4C=CC(C4)C3C2=O)cc1 (centres undefined)	none
COc1ccc(C[C@H]2CN3C(=NC[C@@H]3C(C)C)N2CCNC(=O)CCC2CCCCC2)cc1	none
Cc1nc(Sc2ccc(Cl)cc2)c(C#N)c(C)c1[N+](=O)[O-]	none (no result: bIAP activator, bIAP inhibitor)
Cc1nnc(N2CCc3ccccc3C2)[nH]c1=O	hIAP block 36.2 | hIAP act conf inactive
CNC(=S)NNC(=O)c1cccn(Cc2cccc(Cl)c2)c1=O	hIAP act 2.01 | hIAP act conf inactive
Cn1c(=O)c2[nH]c(N/N=C(/C#N)C(N)=O)nc2n(C)c1=O	none (no result: bIAP activator, bIAP inhibitor)
Cc1cc(OCC(=O)N2CCN(c3ccccc3)CC2)c2c(C)cc(=O)oc2c1	hIAP block 38.6 (no result: bIAP activator, bIAP inhibitor) | hIAP act conf inactive
CN(C(=O)Cn1cccc1C1=NC(c2ccccc2)CO1)c1ccccc1 (centres undefined)	hIAP block 38 | hIAP act conf inactive
Cc1ccc(-n2c(-c3cccnc3)n[nH]c2=S)c(C)c1	hIAP act 3 | hIAP act conf inactive
O=C(O)C(c1ccccc1)N1C(=O)/C(=C\c2ccc(O)c(O)c2)SC1=S (centres undefined)	mIAP block 67, hIAP block 75 (no result: bIAP activator, bIAP inhibitor) | hIAP act conf inactive | mIAP inh conf 79
CC1C(c2ccccc2)N(C)C(c2ccccc2)CC1(O)c1ccc(F)cc1 (centres undefined)	none (no result: hIAP act, mIAP activ, mIAP block, hIAP block)
COc1cc(NC(=O)NCC2CCN(Cc3ccccc3Cl)CC2)cc(OC)c1OC	hIAP act 2.6, mIAP activ 4 (no result: bIAP activator, bIAP inhibitor) | hIAP act conf -142 | mIAP inh conf inactive
COc1ccc(C(=O)NC(=S)NNC(=O)c2ccccc2O)cc1	hIAP act 2.34 (no result: bIAP activator, bIAP inhibitor) | hIAP act conf inactive
O=C(NN1C(=O)/C(=C/c2ccc(O)c(O)c2)SC1=S)c1ccccc1	mIAP block 44.5, hIAP block 69.2 (no result: bIAP activator, bIAP inhibitor) | hIAP act conf inactive | mIAP inh conf 77.7
Cn1nc(C(=O)NC2CCCCC2)c2ccccc2c1=O	none
COc1cccc(CCC(=O)O)c1OC	none (no result: bIAP activator, bIAP inhibitor)
